From ChEMBL document CHEMBL1142436, “Design and synthesis of 4-substituted indolo[3,2-e][1,2,3]triazolo[1,5-a]pyrimidine derivatives with antitumor activity” (2008)

Columns and labels:
Type in all cases: functional
OVCAR-8 = assay: Growth inhibition of human OVCAR8 cells after 48 hrs; details: OVCAR-8, 48 h
Procedure, shortened: (§1)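 NCI ~60-line screen. Cells were grown in RPMI 1640 with 5% FBS and 2 mM L-glutamine and plated at 5000–40000 cells/well. After a 24 h preincubation, five drug concentrations from DMSO stocks were added for 48 h at 37 °C. Cells were TCA-fixed, stained with SRB and read at 515 nm. GI50 was taken from time-zero and control absorbances and reported as pGI50.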

UACC-257 = assay: Growth inhibition of human UACC257 cells after 48 hrs; details: UACC-257, 48 h
Procedure, shortened: (§2)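 NCI 60-line screen: cells in RPMI 1640 with 5% FBS and 2 mM L-glutamine, plated at 5000–40000 cells/well, grown 24 h (37 °C, 5% CO₂), then exposed to five 10-fold or ½-log dilutions (DMSO stock) for 48 h. Fixed with TCA (final 10% for adherent cells, 16% for suspension cells), then SRB stained with absorbance at 515 nm. GI50 from percentage growth relative to time-zero and control wells.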

CAKI-1 = assay: Growth inhibition of human CAKI1 cells after 48 hrs; details: CAKI-1, 48 h; procedure, shortened: as §1
BT-549 = assay: Growth inhibition of human BT549 cells after 48 hrs; details: BT-549, 48 h; procedure, shortened: as §1
EKVX = assay: Growth inhibition of human EKVX cells after 48 hrs; procedure, shortened: as §1
T47D = assay: Growth inhibition of human T47D cells after 48 hrs; procedure, shortened: as §2
SNB-75 = assay: Growth inhibition of human SNB75 cells after 48 hrs; details: SNB-75, 48 h; procedure, shortened: as §2
M14 = assay: Growth inhibition of human M14 cells after 48 hrs; details: M14, 48 h; procedure, shortened: as §1
MDA-MB-435 = assay: Growth inhibition of human MDA-MB435 cells after 48 hrs; details: MDA-MB-435, 48 h; procedure, shortened: as §1
KM12 = assay: Growth inhibition of human KM12 cells after 48 hrs; details: KM12, 48 h; procedure, shortened: as §1
MOLT-4 = assay: Growth inhibition of human MOLT4 cells after 48 hrs; details: MOLT-4, 48 h; procedure, shortened: as §1
NCI-H460 [1] = assay: Growth inhibition of human NCI-H460 cells after 48 hrs; details: NCI-H460, 48 h; procedure, shortened: as §1
SR = assay: Growth inhibition of human SR cells after 48 hrs; procedure, shortened: as §2
OVCAR-4 = assay: Growth inhibition of human OVCAR4 cells after 48 hrs; details: OVCAR-4, 48 h; procedure, shortened: as §1
NCI-H522 = assay: Growth inhibition of human NCI-H522 cells after 48 hrs; details: NCI-H522, 48 h; procedure, shortened: as §1
A549 = assay: Growth inhibition of human A549 cells after 48 hrs; details: A549, 48 h; procedure, shortened: as §1
SK-OV-3 = assay: Growth inhibition of human SKOV3 cells after 48 hrs; details: SK-OV-3, 48 h; procedure, shortened: as §2
786-0 = assay: Growth inhibition of human 786-0 cells after 48 hrs; details: 786-0, 48 h; procedure, shortened: as §1
SF-539 = assay: Growth inhibition of human SF539 cells after 48 hrs; details: SF-539, 48 h; procedure, shortened: as §1
K562 = assay: Growth inhibition of human K562 cells after 48 hrs; details: K562, 48 h; procedure, shortened: as §1
SK-MEL-5 = assay: Growth inhibition of human SK-MEL5 cells after 48 hrs; details: SK-MEL-5, 48 h; procedure, shortened: as §1
HCT-116 = assay: Growth inhibition of human HCT116 cells after 48 hrs; details: HCT-116, 48 h; procedure, shortened: as §1
DU-145 = assay: Growth inhibition of human DU145 cells after 48 hrs; details: DU-145, 48 h; procedure, shortened: as §1
SNB-19 = assay: Growth inhibition of human SNB19 cells after 48 hrs; details: SNB-19, 48 h; procedure, shortened: as §2
UACC-62 = assay: Growth inhibition of human UACC62 cells after 48 hrs; details: UACC-62, 48 h; procedure, shortened: as §2
MDA-MB-231 = assay: Growth inhibition of human MDA-MB-231 cells after 48 hrs; details: MDA-MB-231, 48 h; procedure, shortened: as §1
PC-3 = assay: Growth inhibition of human PC3 cells after 48 hrs; details: PC-3, 48 h; procedure, shortened: as §1
COLO 205 = assay: Growth inhibition of human COLO205 cells after 48 hrs; details: COLO 205, 48 h; procedure, shortened: as §1
HOP-92 = assay: Growth inhibition of human HOP92 cells after 48 hrs; details: HOP-92, 48 h; procedure, shortened: as §1
Malme-3M = assay: Growth inhibition of human MALME3M cells after 48 hrs; procedure, shortened: as §1
U-251 = assay: Growth inhibition of human U251 cells after 48 hrs; details: U-251, 48 h; procedure, shortened: as §2
UO-31 = assay: Growth inhibition of human UO31 cells after 48 hrs; details: UO-31, 48 h; procedure, shortened: as §2
HOP-62 = assay: Growth inhibition of human HOP62 cells after 48 hrs; details: HOP-62, 48 h; procedure, shortened: as §1
OVCAR-3 = assay: Growth inhibition of human OVCAR-3 cells after 48 hrs; details: OVCAR-3, 48 h; procedure, shortened: as §1
SF-268 [2] = assay: Growth inhibition of human SF268 cells after 48 hrs; details: SF-268, 48 h; procedure, shortened: as §1
A498 = assay: Growth inhibition of human A498 cells after 48 hrs; details: A498, 48 h; procedure, shortened: as §1
HCT-15 = assay: Growth inhibition of human HCT15 cells after 48 hrs; details: HCT-15, 48 h; procedure, shortened: as §1
LOX IMVI = assay: Growth inhibition of human LOXIMVI cells after 48 hrs; procedure, shortened: as §1
[3] = Growth inhibition of human HS578T cells after 48 hrs; details: Hs-578T; procedure, shortened: as §1
MCF7 [4] = assay: Growth inhibition of human MCF7 cells after 48 hrs; details: MCF7, 48 h; procedure, shortened: as §1
TK-10 = assay: Growth inhibition of human TK10 cells after 48 hrs; details: TK-10, 48 h; procedure, shortened: as §2
NCI-H23 = assay: Growth inhibition of human NCI-H23 cells after 48 hrs; details: Homo sapiens, NCI-H23, 48 h; procedure, shortened: as §1
HCC 2998 = assay: Growth inhibition of human HCC2998 cells after 48 hrs; details: HCC 2998, 48 h; procedure, shortened: as §1
HL-60 = assay: Growth inhibition of human HL60 cells after 48 hrs; details: HL-60, 48 h; procedure, shortened: as §1
SK-MEL-2 = assay: Growth inhibition of human SK-MEL2 cells after 48 hrs; details: SK-MEL-2, 48 h; procedure, shortened: as §1
NCI/ADR-RES = assay: Growth inhibition of human NCI/ADR-RES cells after 48 hrs; procedure, shortened: as §1
SF-295 = assay: Growth inhibition of human SF295 cells after 48 hrs; details: SF-295, 48 h; procedure, shortened: as §1
SK-MEL-28 = assay: Growth inhibition of human SK-MEL28 cells after 48 hrs; details: SK-MEL-28, 48 h; procedure, shortened: as §1
IGROV-1 = assay: Growth inhibition of human IGROV1 cells after 48 hrs; details: IGROV-1, 48 h; procedure, shortened: as §1
SW-620 = assay: Growth inhibition of human SW620 cells after 48 hrs; details: SW-620, 48 h; procedure, shortened: as §2
CCRF-CEM = assay: Growth inhibition of human CCRF-CEM cells after 48 hrs; procedure, shortened: as §1
ACHN = assay: Growth inhibition of human ACHN cells after 48 hrs; procedure, shortened: as §1
RPMI-8226 = assay: Growth inhibition of human RPMI8226 cells after 48 hrs; details: RPMI-8226, 48 h; procedure, shortened: as §1
NCI-H226 = assay: Growth inhibition of human NCI-H226 cells after 48 hrs; details: NCI-H226, 48 h; procedure, shortened: as §1
OVCAR-5 = assay: Growth inhibition of human OVCAR5 cells after 48 hrs; details: OVCAR-5, 48 h; procedure, shortened: as §1
NCI-H322M = assay: Growth inhibition of human NCI-H322M cells after 48 hrs; procedure, shortened: as §1
SN12C = assay: Growth inhibition of human SN12C cells after 48 hrs; procedure, shortened: as §2
RXF 393 = assay: Growth inhibition of human RXF393 cells after 48 hrs; details: RXF 393, 48 h; procedure, shortened: as §1
HT-29 = assay: Growth inhibition of human HT29 cells after 48 hrs; details: HT-29, 48 h; procedure, shortened: as §1
MCF7 [5] = assay: Antitumor activity against human MCF7 cells at 0.1 mM after 48 hrs
Procedure, shortened: (§3)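 Prescreen run under the NCI Developmental Therapeutic Program. Agents were tested at a single concentration of 10^-4 M against a three-line panel (MCF7, NCI-H460, SF-268).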

NCI-H460 [6] = assay: Antitumor activity against human NCI-H460 cells at 0.1 mM after 48 hrs; procedure, shortened: as §3
SF-268 [7] = assay: Antitumor activity against human SF268 cells at 0.1 mM after 48 hrs; procedure, shortened: as §3

Cn1c2ccccc2c2c(=O)n(CCCC(=O)N(C(=O)NC3CCCCC3)C3CCCCC3)c3c(-c4ccccc4)nnn3c21
97.7 µM: GI50 (SF-268 [2])
95.5 µM: GI50 (NCI/ADR-RES)
44.7 µM: GI50 (SNB-75)
56.2 µM: GI50 (T47D)
79.4 µM: GI50 (SF-295)
72.4 µM: GI50 (BT-549) | GI50 (MDA-MB-231)
66.1 µM: GI50 (A498)
63.1 µM: GI50 (RXF 393)
69.2 µM: GI50 (NCI-H522)
64.6 µM: GI50 (MCF7 [4])
> 100 µM: GI50 (OVCAR-8) | GI50 (UACC-257) | GI50 (CAKI-1) | GI50 (EKVX) | GI50 (M14) | GI50 (MDA-MB-435) | GI50 (KM12) | GI50 (MOLT-4) | GI50 (NCI-H460 [1]) | GI50 (SR) | GI50 (A549) | GI50 (SK-OV-3) | GI50 (786-0) | GI50 (K562) | GI50 (SK-MEL-5) | GI50 (DU-145) | GI50 (SNB-19) | GI50 (UACC-62) | GI50 (PC-3) | GI50 (COLO 205) | GI50 (HOP-92) | GI50 (Malme-3M) | GI50 (U-251) | GI50 (UO-31) | GI50 (HOP-62) | GI50 (OVCAR-3) | GI50 (HCT-15) | GI50 (LOX IMVI) | GI50 [3] | GI50 (TK-10) | GI50 (NCI-H23) | GI50 (HCC 2998) | GI50 (HL-60) | GI50 (SK-MEL-2) | GI50 (SK-MEL-28) | GI50 (SW-620) | GI50 (CCRF-CEM) | GI50 (ACHN) | GI50 (RPMI-8226) | GI50 (NCI-H226) | GI50 (OVCAR-5) | GI50 (NCI-H322M) | GI50 (SN12C) | GI50 (HT-29)
38 µM: GI50 (OVCAR-4) | GI50 (SF-539)
15.5 µM: GI50 (IGROV-1)
91.2 µM: GI50 (HCT-116)

COC(=O)C(Cc1c[nH]cn1)NC(=O)CCCn1c(=O)c2c3ccccc3n(C)c2n2nnc(-c3ccccc3)c12 (configuration not stated)
116%: Activity (MCF7 [5])
117%: Activity (NCI-H460 [6])
128%: Activity (SF-268 [7])
